Rad51 HR inh: Rad51 (human) homologous recombination inhibition; Q06609; hRad51 DNA strand exchange, fluorescence dequenching; inhibition, % at 10 µM; 200,000 tested, 0.085% active; AID 1385;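 active = inhibition above 40% at the single screening dose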
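System: human Rad51 nucleoprotein filaments preassembled on unlabelled ssDNA. Reagent: labelled 47-mer dsDNA for strand exchange. Schedule: 30-min compound preincubation and 15-min exchange, both room temperature. Measured by: FRET fluorescence dequenching, excitation 485 nm, emission 520 nm. Read-out: Fluorescence-based percent inhibition, control- and blank-normalised. Benchmarks: plate controls and plate blanks.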
Hsp70 act: Hsp70 transcriptional activation, primary screen; activation, % at 10 µM; HeLa Hsp70 promoter luciferase reporter, luminescence; scaled: vehicle 0, proteasome-inhibitor control 100%; 200,000 tested, 0.04% active;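 active = activation above the mean across all tested compounds plus 3 SD, cutoff set per campaign, cut at about 5.5% in these data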
HSF1 activator: increases HSF-1 driven luciferase reporter signal. 300,000 tested, 1.7% active. activation, % at 9 µM. NIH3T3-HGL HSF-1 luciferase reporter, MG132, 8 h; 100% = twice DMSO control signal;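 active = mean replicate activation of at least 50% with a set share of replicates each reaching 50%; inconclusive = only one of those two conditions met; inactive = mean below 50% and too few replicates reaching it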
HSF1 inhib: HSF1 inhibition; NIH3T3-HGL HSE-luciferase, MG132-induced, luminescence 8 h; stronger effect = lower value; activity change, negative = inhibition, % at 7.5 µM (by protocol); 300,000 tested, 0.77% active; AID 2098;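 active = more than half of replicate wells show activity change below -50%, luminescence cut by over half; inconclusive = some wells, but at most half, below -50%; inactive = no replicate well below -50%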;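 also: luciferase reports HSF-1 transcriptional activity via heat shock element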
HSV replic up: HSV replication enhancement | 220,000 tested, 0.005% active | HSV replication augmentation in cells, fold increase | maximum fold increase; in the data active = maximum fold increase above about 1.5; inconclusive = no clear call, values can overlap the other calls; tested in PC3 cells
Mdm2 ligase inh: inhibitors of human Mdm2 E3 ubiquitin ligase; 210,000 tested, 0.11% active; cell-based MDM2 ubiquitination luciferase reporter, 2 h; 0 = plate control, 100 = twice control, blank-subtracted; AID 1230; signal enhancement, % at 5 µM;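 active = signal enhancement of 30% or more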;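 also: luminescence tracks abundance of the self-degrading MDM2-luciferase fusion protein; higher signal means inhibition of MDM2 E3 ligase activity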
Target sequence (Q00987 whole entry, looked up, the tested form may be a part): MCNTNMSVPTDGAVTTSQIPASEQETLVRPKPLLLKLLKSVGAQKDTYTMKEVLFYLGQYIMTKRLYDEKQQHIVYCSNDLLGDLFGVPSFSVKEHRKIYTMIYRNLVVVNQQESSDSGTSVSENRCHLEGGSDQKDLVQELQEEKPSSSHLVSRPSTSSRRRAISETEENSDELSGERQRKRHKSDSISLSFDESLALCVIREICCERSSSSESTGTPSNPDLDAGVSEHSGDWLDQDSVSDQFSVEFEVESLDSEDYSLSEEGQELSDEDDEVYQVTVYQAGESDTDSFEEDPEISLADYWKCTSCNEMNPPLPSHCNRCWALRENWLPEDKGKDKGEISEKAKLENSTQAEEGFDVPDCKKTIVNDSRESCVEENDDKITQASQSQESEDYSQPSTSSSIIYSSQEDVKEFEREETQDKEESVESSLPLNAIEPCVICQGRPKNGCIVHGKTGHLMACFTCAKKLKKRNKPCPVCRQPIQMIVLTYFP
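Assay system: stable mammalian line carrying autodegrading MDM2–luciferase fusion reporter; Input: 2000 cells in each well; Compound dosing: single-point 5 µM; Schedule: 2 h compound exposure at 37 °C; Signal: SteadyLite luciferase luminescence after 15 min room-temperature reagent incubation; Evaluation: % luminescence enhancement versus blank-corrected plate control mean; Benchmarks: plate controls and plate blanks.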
Of the large screens only hits and unclear results are named; the others gave an inactive call. Sampled rows, rich in hits. Any-hit rate of the full collection: about 2.6%.

COc1ccc(/C=C/C(=O)C(C(N)=O)=C2SCCS2)cc1	none
CCc1ccc(NC(=O)c2cc(C)on2)cc1	HSF1 activator 58.2
Cc1cc(/C([O-])=C(/C(=S)Nc2ccccc2)[n+]2ccccc2)c(C)n1-c1ccccc1	HSF1 inhib -61
OCC[C@@H]1C[C@@H](O)[C@H](O)[C@@]2(Cc3ccccc3CO2)O1	HSF1 inhib -66.1 (no result: Rad51 HR inh, Hsp70 act, HSV replic up, Mdm2 ligase inh)
C/C(=N\N=C(/N)c1nonc1N)c1ccc2c(c1)OCO2	HSF1 activator 101 (no result: Hsp70 act)
COc1ccc(N2C(=O)CC(NNc3ncc(Cl)cc3Cl)C2=O)cc1 (stereo not drawn)	HSF1 inhib -60
O=C1C=C(NCc2ccccc2)c2ccccc2C1=O	HSF1 activator 70.3
CCCCn1c(SCc2nc3ccccc3s2)nc2ccccc2c1=O	none
CCC(=O)Nc1ccc2c(c1)ncn2-c1ccc(C)cc1	HSF1 activator 53
O=C1C=C(Nc2ccccc2O)c2ccccc2C1=O	HSF1 activator 83.9
Cc1ccc(-c2nnn(CC(=O)N3CCCc4ccccc43)n2)cc1	HSF1 activator 57
CCC(=O)N1CCc2cc(S(=O)(=O)NCCC(=O)Nc3cc(C)cc(C)c3)ccc21	none
Cc1ccc(N(CC(=O)NC(C)(C)C)C(=O)CNC(=O)c2cccs2)cc1C	none (no result: HSF1 activator, HSF1 inhib)
O=C(CCCN1C(=O)S/C(=C/C=C/c2ccccc2)C1=O)Nc1ccc(C(=O)O)cc1	none (no result: Rad51 HR inh, Hsp70 act, HSV replic up, Mdm2 ligase inh)
O=C(NCCN1CCCC1=O)C1CCC(=O)N(CCc2cccc(F)c2)C1 (stereo not drawn)	none (no result: Rad51 HR inh, Hsp70 act, HSV replic up, Mdm2 ligase inh)
COC(=O)C1=C(C)NC2=C(C(=O)CC(C)(C)C2)C1c1cn(Cc2ccc(Br)cc2)nc1-c1ccccc1 (stereo not drawn)	HSF1 activator 74
CCCc1ccc(-c2cc(NC(=O)CSc3nnc(N)s3)n(-c3ccccc3)n2)cc1	HSF1 activator 61.4
O=C(Nc1ccc2c(c1)Cc1ccccc1-2)c1cc2ccccc2o1	none (no result: Mdm2 ligase inh)
Cc1ccc(C(=O)NC(C)C2CC3CCC2C3)c(C)c1 (stereo not drawn)	none (no result: Rad51 HR inh, Hsp70 act, HSV replic up, Mdm2 ligase inh)
O=C(N/N=C/c1ccc2c(c1)OCO2)c1cccnc1	none (no result: Rad51 HR inh, Hsp70 act, HSV replic up, Mdm2 ligase inh)
CC(C)(C)c1nc(SCC(=O)Nc2ccc3c(c2)OCCO3)c2ccccc2n1	none (no result: HSV replic up)
COc1cc(NC(=O)c2ccccc2)c(OC)cc1NC(=O)Cc1ccc(C)cc1	none (no result: Rad51 HR inh, Hsp70 act, HSV replic up, Mdm2 ligase inh)
O=c1c2c(-c3ccccc3)csc2nc2c3ccccc3c(NCCN3CCOCC3)nn12	none
COCc1cc(C)nc(SCC(=O)Nc2ccccc2N2CCOCC2)c1C#N	HSF1 activator 65.0 (no result: Rad51 HR inh, Hsp70 act, HSV replic up, Mdm2 ligase inh)
O=C(N/N=C/c1ccc(Br)o1)c1ccc2c(c1)OCCO2	HSF1 inhib -79 (no result: Rad51 HR inh)
CC(NC(=O)/C(=C/c1ccc(OC(F)F)cc1)c1ccccc1)c1ccccc1 (stereo not drawn)	none
O=C(CCCCCN1C(=O)[C@@H]2Cc3ccccc3CN2C1=O)Nc1ccccc1Cl	none (no result: Rad51 HR inh, Hsp70 act, HSV replic up, Mdm2 ligase inh)
CSc1ccc(S(=O)(=O)N2CCC(C(=O)Nc3ccc(C(N)=O)cc3)CC2)cc1	none (no result: Rad51 HR inh, Hsp70 act, HSV replic up, Mdm2 ligase inh)
COc1ccc(NC(=S)Nc2ccc(F)cc2)c(OC)c1	HSF1 inhib -52 (no result: Rad51 HR inh, HSV replic up, Mdm2 ligase inh)
CC(=O)c1sc(NCc2ccc(C)cc2)nc1C	HSF1 activator 65.1 (no result: Rad51 HR inh, Hsp70 act, HSV replic up, Mdm2 ligase inh)
CC(C)CC(=O)Nc1ccc(N2CCN(S(C)(=O)=O)CC2)cc1	none
CCOc1ccc(/C=C/C(=O)c2ccccc2)cc1OC	HSF1 activator 63
CSc1sc(C(=O)Nc2ccc(F)cc2F)c2c1C=CCC2	HSF1 activator 72 (no result: Hsp70 act)
O=C(NCc1ccccc1)C(c1ccc(O)cc1)N(C(=O)c1cnccn1)c1ccccc1 (stereo not drawn)	none (no result: Rad51 HR inh, Hsp70 act, HSV replic up, Mdm2 ligase inh)
CN(C(=O)/C=C/c1ccc(F)cc1)C1CCCCC1	HSF1 activator 61 (no result: Rad51 HR inh, Hsp70 act, HSV replic up, Mdm2 ligase inh)
O=C(/C=C/Sc1ccccc1)c1ccccc1	HSF1 activator 117.1
CCCCCCC(=O)c1c(C)[nH]c(C(=O)OCC)c1C	HSF1 activator 53
Cc1c(Cl)cccc1NC(=S)N1CCN(C(=O)c2ccco2)CC1	none (no result: Rad51 HR inh, Hsp70 act, HSV replic up, Mdm2 ligase inh)
CCc1cc(C(=O)Nc2ccc(S(=O)(=O)NC3=NCCCCC3)cc2)sc1C	none (no result: Rad51 HR inh, Hsp70 act, HSV replic up, Mdm2 ligase inh)
COc1ccc(C2(C)CC(C)(C)Nc3ccccc32)cc1 (stereo not drawn)	none (no result: Rad51 HR inh, Hsp70 act, HSV replic up, Mdm2 ligase inh)
CSc1nc2ccccc2n1CC(=O)Nc1ccccc1	none
O=C(CN1C(=O)c2ccccc2S1(=O)=O)Nc1ccccc1	HSF1 inhib -65.2
Cc1[nH]c2ccc(Cl)cc2c(=O)c1CN1CCCC1	Mdm2 ligase inh 35
Cc1noc(C)c1COc1ccc(C(=O)OCC(=O)Nc2ccc3ccccc3c2)cc1	none
COc1ccc(/C=C/C(=O)c2ccc(C)c([N+](=O)[O-])c2)cc1O	HSF1 activator 67
Cc1c(-c2nc(-c3ccc(C(C)(C)C)cc3)no2)n(C)oc1=O	HSF1 inhib -74.2 (no result: Hsp70 act)
